Reference: article PMC5132082 (Clinical Pharmacology in Drug Development, 2016)
Where two headings read alike, the source gives them in different places. Marks after values point to notes of the source that are not given here.

How the values were obtained:
[1] = cited from earlier work
[2] = assay type: in vivo, human; conditions: for AUC0–∞ ratio of geometric means (90%CI) / Cmax ratio of geometric means (90%CI) / CL/F ratio of geometric means (90%CI) / Vz/F ratio of geometric means (90%CI): ANOVA; for Tmax median difference (90%CI): Hodges-Lehmann estimate; for t1/2 geometric mean difference: severely renal impaired vs healthy matched
[3] = cited from earlier work; remark: listed apart in the source
[4] = assay type: in vivo, human; conditions: M12
Method in brief: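 Urine collected predose (≤60 min before dosing) and over 0‒8, 8‒24, 24‒48 and 48‒72 h postdose. M12 measured by achiral LC-MS/MS (LLOQ 5 ng/mL). Excreted amount = urine concentration × interval urine volume. Renal clearance = cumulative 72-h urinary M12 divided by plasma AUC0–72. Summarised descriptively by group.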

Safety monitoring = assay type: in vivo, human; conditions: for subjects reporting AEs: single oral 30 mg
Method in brief: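 Subjects were confined from the evening before dosing through the PK sampling period. Monitoring ran throughout the study and covered adverse events, complete physical examinations, vital signs, 12-lead ECGs, clinical laboratory safety tests and prior and concomitant medications. Follow-up safety visit 11‒18 days after dosing.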

[5] = population pharmacokinetic model built in a phase 3 study; cited from earlier work
[6] = moderate and severe hepatic impairment; cited from earlier work
[7] = cited from earlier work; remark: listed apart in the source
[8] = M12, mild renal impaired/healthy matched
[9] = M12, moderate renal impaired/healthy matched
[10] = M12, severe renal impaired/healthy matched
[11] = M12, subjects with mild renal impairment
[12] = M12, subjects with moderate renal impairment
[13] = M12, subjects with severe renal impairment
[14] = apremilast, mild renal impaired/healthy matched
[15] = apremilast, moderate renal impaired/healthy matched
[16] = apremilast, moderate renal impairment group
[17] = apremilast, severe renal impaired/healthy matched
[18] = apremilast, severe renal impairment vs healthy matched
[19] = apremilast, subjects with severe renal impairment
[20] = healthy subjects, single oral dose

CCOc1cc([C@@H](CS(C)(=O)=O)N2C(=O)c3cccc(NC(C)=O)c3C2=O)ccc1O[C@@H]1O[C@H](C(=O)O)[C@@H](O)[C@H](O)[C@H]1O [M12, O‐desmethyl apremilast glucuronide]
pharmacological activity [1]: pharmacologically inactive | AUC0–∞ ratio of geometric means (90%CI) [2, 8]: 129.6 (99.5–168.8) % | Cmax ratio of geometric means (90%CI) [2, 8]: 130.8 (91.7–186.6) % | AUC0–∞ ratio of geometric means (90%CI) [2, 9]: 161.4 (122.8–212.3) % | Cmax ratio of geometric means (90%CI) [2, 9]: 116.9 (81.9–166.8) % | Tmax median difference (90%CI) ([2]; M12, severe renal impaired vs healthy matched): 6.25 (2.975–11.0) h | AUC0–∞ ratio of geometric means (90%CI) [2, 10]: 291.7 (204.3–416.4) % | Cmax ratio of geometric means (90%CI) [2, 10]: 142.9 (106.3–192.1) % | t1/2 geometric mean difference ([2]; M12): 10.498 ^d (NC) h | AUC0–∞ higher than in healthy matched subjects [2, 11]: 29.6% | Cmax higher than in healthy matched subjects [2, 11]: 30.8% | AUC0–∞ higher than in healthy matched subjects [2, 12]: 61.4% | Cmax higher than in healthy matched subjects [2, 12]: 16.9% | Tmax delayed compared with healthy matched subjects ([2]; M12, subjects with renal impairment (severe study), P ≤ .05): ≈ 6.25 hours | increase in AUC0–∞ vs healthy matched subjects [2, 13]: 191.7% | increase in Cmax vs healthy matched subjects [2, 13]: 42.9% | share of the circulating radioactivity ([3]; after a single oral dose of [14C]apremilast): 39% | geometric mean renal clearance ([4]; healthy subjects matched with subjects with mild renal impairment): 3.67 L/h | geometric mean renal clearance ([4]; healthy subjects matched with subjects with moderate renal impairment): 3.02 L/h | renal clearance decreased ([4]; subjects with mild or moderate renal impairment): ≈ 40% | geometric mean renal clearance ([4]; subjects with mild renal impairment, urine 0-72 h / plasma AUC 0-72 h): 2.35 L/h | geometric mean renal clearance ([4]; subjects with moderate renal impairment): 1.84 L/h

CCOc1cc([C@@H](CS(C)(=O)=O)N2C(=O)c3cccc(NC(C)=O)c3C2=O)ccc1OC [apremilast]
deaths or AEs leading to discontinuation (Safety monitoring; both studies): No deaths or AEs leading to discontinuation occurred | overall safety finding (Safety monitoring; both studies, single oral 30-mg dose): no unexpected AEs or safety signals | subjects with AEs considered possibly related to study medication or procedures (Safety monitoring; healthy matched group of severe study): 2 | subjects reporting AEs (Safety monitoring; healthy matched group of severe study (n = 8)): 2 | subjects with AEs suspected to be related to study medication or procedures (Safety monitoring; healthy matched groups of mild and moderate study): 3 | subjects reporting AEs (Safety monitoring; healthy matched groups of mild and moderate study (n = 16)): 5 | subjects with AEs suspected to be related to study medication or procedures (Safety monitoring; mild renal impairment group): 2 | subjects reporting AEs (Safety monitoring; mild renal impairment group (n = 8)): 2 | subjects with AEs suspected to be related to study medication or procedures (Safety monitoring; moderate renal impairment group): 1 | subjects reporting AEs (Safety monitoring; moderate renal impairment group (n = 8)): 2 | subjects with AEs considered possibly related to study medication or procedures (Safety monitoring; severe renal impairment group): 3 | subjects reporting AEs (Safety monitoring; severe renal impairment group (n = 8)): 4 | disease effect of PsA: slower clearance [5]: ≈ 36% | Tmax median difference (90%CI) ([2]; apremilast, mild renal impaired vs healthy matched): 0.0 (‐1.00 to 1.00) P > .9999 h | AUC0–∞ ratio of geometric means (90%CI) [2, 14]: 85.9 (65.8–112.0) % | CL/F ratio of geometric means (90%CI) [2, 14]: 116.5 (89.3–151.9) % | Cmax ratio of geometric means (90%CI) [2, 14]: 106.2 (84.7–133.1) % | Vz/F ratio of geometric means (90%CI) [2, 14]: 120.4 (92.2–157.2) % | Tmax median difference (90%CI) ([2]; apremilast, moderate renal impaired vs healthy matched): 1.0 (‐0.50 to 2.50) P = .25 h | AUC0–∞ ratio of geometric means (90%CI) [2, 15]: 122.1 (93.6–159.3) % | CL/F ratio of geometric means (90%CI) [2, 15]: 81.9 (62.8–106.8) % | Cmax ratio of geometric means (90%CI) [2, 15]: 87.5 (69.8–109.7) % | Vz/F ratio of geometric means (90%CI) [2, 15]: 103.2 (79.0–134.8) % | AUC0–∞ higher relative to healthy matched subjects [2, 16]: ≈ 22% | Cmax lower relative to healthy matched subjects [2, 16]: ≈ 13% | Tmax median difference (90%CI) ([2]; apremilast, severe renal impaired vs healthy matched): 0.00 (‐1.5 to 1.5) P > .9999 h | Vz/F ratio of geometric means ([2]; apremilast, severe renal impaired/healthy matched, 90%CI not calculated): 67.35 (NC) % | AUC0–∞ ratio of geometric means (90%CI) [2, 17]: 188.5 (132.5–268.0) % | CL/F ratio of geometric means (90%CI) [2, 17]: 53.10 (37.3–75.4) % | Cmax ratio of geometric means (90%CI) [2, 17]: 141.6 (102.9–194.8) % | VZ/F decreased [2, 18]: ~32.7% | t1/2 prolonged [2, 18]: ≈ 27% | t1/2 geometric mean difference ([2]; apremilast): 2.485 ^d (NC) h | AUC0–∞ higher compared with healthy matched subjects [2, 19]: 88.5% and ≈ 89% | Cmax higher compared with healthy matched subjects [2, 19]: 41.6% | apparent clearance relative to that of healthy matched subjects [2, 19]: ≈ 53% | effect of hepatic impairment on pharmacokinetic profile [6]: largely unaffected | absolute bioavailability [3, 20]: ≈ 73% | given dose excreted in urine unchanged [3, 20]: ≈ 3%

CCOc1cc(CC(=O)N[C@@H](CC(C)C)c2ccccc2N2CCCCC2)ccc1C(=O)O [repaglinide]
fraction of unchanged drug excreted through urine (fe) ([7]; healthy volunteers): < 0.1% | mean half-life increase ([7]; subjects with severe renal impairment, after 1 week of treatment): ~4 fold
